The results in this text go back to ChEMBL document CHEMBL1147081, “Structure of the deacetylase LpxC bound to the antibiotic CHIR-090: Time-dependent inhibition and specificity in ligand binding” (Proc Natl Acad Sci U S A, 2007).

Activity calls are given as the source filed them. The rule behind the calls is not given here.

The subject of assay [1] is Rhizobium leguminosarum. The assay is described as follows: Activity of Rhizobium leguminosarum LpxC. The essentials:
(§1)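 Wild-type and site-directed mutant LpxC (E. coli, R. leguminosarum) expressed and purified, then assayed by a previously described method. Substrate was UDP-3-O-(R-3-hydroxymyristoyl)-N-acetylglucosamine, varied for Michaelis–Menten analysis. KM and kcat came from data sets pooling multiple independent experiments.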

Assay [2] has as its target T1, UDP-3-O-acyl-N-acetylglucosamine deacetylase (Aquifex aeolicus (strain VF5)) (UniProt O67648).
T1 sequence (whole entry): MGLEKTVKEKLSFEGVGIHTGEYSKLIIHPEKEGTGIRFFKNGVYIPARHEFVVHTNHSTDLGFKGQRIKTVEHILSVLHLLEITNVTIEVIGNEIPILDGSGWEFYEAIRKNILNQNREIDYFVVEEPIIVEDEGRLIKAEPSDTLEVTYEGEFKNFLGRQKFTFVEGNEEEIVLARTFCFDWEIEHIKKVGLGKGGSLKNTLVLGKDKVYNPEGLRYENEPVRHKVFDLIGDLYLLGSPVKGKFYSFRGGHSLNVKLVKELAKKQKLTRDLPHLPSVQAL
The assay can be described thus: Inhibition of Aquifex aeolicus LpxC.

In assay [3] the target is T2, UDP-3-O-acyl-N-acetylglucosamine deacetylase (Escherichia coli K-12) (UniProt P0A725).
T2 sequence (whole entry): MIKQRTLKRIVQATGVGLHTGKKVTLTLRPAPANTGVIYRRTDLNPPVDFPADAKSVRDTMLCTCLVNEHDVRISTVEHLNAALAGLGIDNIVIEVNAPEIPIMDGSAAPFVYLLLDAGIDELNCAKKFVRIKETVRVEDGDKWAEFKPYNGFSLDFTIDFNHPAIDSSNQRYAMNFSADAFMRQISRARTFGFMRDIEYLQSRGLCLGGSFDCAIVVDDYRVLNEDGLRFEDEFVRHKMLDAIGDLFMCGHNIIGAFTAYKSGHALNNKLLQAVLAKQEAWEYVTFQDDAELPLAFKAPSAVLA
The assay is described as follows: Inhibition of Escherichia coli LpxC at 4 nM.

The subject of assay [4] is Rhizobium leguminosarum. The assay is described as follows: Ratio of Kcat to Km of Rhizobium leguminosarum LpxC. The essentials: as §1
The subject of assay [5] is Rhizobium leguminosarum. The assay can be described thus: Inhibition of Rhizobium leguminosarum LpxC at 0.5 uM.

By Km is commonly meant the substrate concentration at which the rate is half of its maximum. As a reminder, the kcat is the number of substrate molecules converted per active site and unit of time at saturation. Usually inhibition stands for the drop in the measured response relative to a control, in per cent. For orientation: kcat/Km means the second-order rate constant that governs catalysis at low substrate concentration. With `C[C@@H](O)[C@H](NC(=O)c1ccc(C#Cc2ccc(CN3CCOCC3)cc2)cc1)C(=O)NO`, in assay [1], the Km was 4.8 µM and the kcat worked out at 1.7 s⁻¹. For the same molecule, the outcome in assay [2] was Active. In addition, in assay [3], the inhibition was above 75%. In assay [4], the specificity constant (kcat/Km) is 3.5 10^6/M/s. In addition, the inhibition in assay [5] came to 50%.
